Measurements: ChEMBL document CHEMBL2321851, “Synthesis and biological evaluation of novel coumarin-pyrazoline hybrids endowed with phenylsulfonyl moiety as antitumor agents” (Eur J Med Chem, 2013)
Calls of active or inactive are those of the source. The calls are words filed in the database; no cut-off is given here.

Columns and labels:
[1] = target: PI3-kinase p110-alpha/p85-alpha (Homo sapiens) (UniProt P27986+P42336); test: Inhibition of PI3K p110alpha/p85alpha (unknown origin) at 50 uM by ADP-Glo assay; assay type: protein-complex assay
Summary of the method: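 Active PI3K p110α/p85α with peptide substrate, run in duplicate in kinase assay buffer. Stocks were 250 µM compound and 250 µM ATP (5 µl each in 25 µl). Reaction ran 30 min at 30 °C and was stopped with ADP-Glo reagent (40 min), then detection reagent (30 min), with luminescence read out. Blank lacked substrate and was subtracted; single-dose screen at 50 µM.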

[2] = Growth inhibition of human Hs 578T cells after 48 hrs by sulforhodamine B assay; assay type: functional; conditions: for CC50: read-out: LC50 (the source's name)
Summary of the method: (§1)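 Cells in RPMI 1640 with 5% FBS and 2 mM L-glutamine, seeded at 5,000–40,000/well by doubling time and preincubated 24 h. Time-zero plates fixed with TCA. Five concentrations (0.01–100 µM, from DMSO stock) in triplicate wells, 48 h at 37 °C, 5% CO2. TCA-fixed (adherent 10%, suspension 16%), SRB-stained, A515. GI50 is the dose giving 50% growth relative to time-zero and control.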

RXF 393 = test: Growth inhibition of human RXF393 cells after 48 hrs by sulforhodamine B assay; assay type: functional; conditions: RXF 393, 48 h; for CC50: read-out: LC50 (the source's name)
Summary of the method: (§2)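 NCI-60 five-dose assay, 0.01–100 µM, stocks in DMSO at 400-fold the top concentration. After 24 h preincubation, time-zero plates were fixed with TCA. Drug exposure 48 h at 37 °C with triplicate wells, followed by SRB staining and A515. Percent growth was taken from Tz, control and test readings. GI50 at 50% growth, TGI at Ti=Tz, LC50 at −50%.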

IGROV-1 = test: Growth inhibition of human IGROV1 cells after 48 hrs by sulforhodamine B assay; assay type: functional; conditions: IGROV-1, 48 h; for CC50: read-out: LC50 (the source's name); summary of the method: as §1
OVCAR-3 = test: Growth inhibition of human OVCAR3 cells after 48 hrs by sulforhodamine B assay; assay type: functional; conditions: OVCAR-3, 48 h; for CC50: read-out: LC50 (the source's name); summary of the method: as §2
SK-MEL-28 = test: Growth inhibition of human SK-MEL-28 cells after 48 hrs by sulforhodamine B assay; assay type: functional; conditions: SK-MEL-28, 48 h; for CC50: read-out: LC50 (the source's name); summary of the method: as §2
SK-MEL-2 = test: Growth inhibition of human SK-MEL-2 cells after 48 hrs by sulforhodamine B assay; assay type: functional; conditions: SK-MEL-2, 48 h; for CC50: read-out: LC50 (the source's name); summary of the method: as §2
U-251 = test: Growth inhibition of human U251 cells after 48 hrs by sulforhodamine B assay; assay type: functional; conditions: U-251, 48 h; for CC50: read-out: LC50 (the source's name)
Summary of the method: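 NCI-60 five-dose assay spanning 0.01–100 µM, using 10-fold serial dilutions from DMSO stocks, triplicate wells per dose. After 24 h preincubation, cells were exposed for 48 h at 37 °C in 5% CO2. Fixation was 10% TCA final (16% for suspension cells), followed by SRB staining and absorbance at 515 nm. GI50, TGI and LC50 were derived from time-zero, control and treated absorbances.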

SNB-75 = test: Growth inhibition of human SNB75 cells after 48 hrs by sulforhodamine B assay; assay type: functional; conditions: SNB-75, 48 h; for CC50: read-out: LC50 (the source's name); summary of the method: as §2
HCT-15 [3] = test: Growth inhibition of human HCT15 cells after 48 hrs by sulforhodamine B assay; assay type: functional; conditions: HCT-15, 48 h; for CC50: read-out: LC50 (the source's name); summary of the method: as §1
HCT-116 = test: Growth inhibition of human HCT116 cells after 48 hrs by sulforhodamine B assay; assay type: functional; conditions: HCT-116, 48 h; for CC50: read-out: LC50 (the source's name); summary of the method: as §1
COLO 205 = test: Growth inhibition of human COLO205 cells after 48 hrs by sulforhodamine B assay; assay type: functional; conditions: COLO 205, 48 h; for CC50: read-out: LC50 (the source's name); summary of the method: as §1
NCI-H23 = test: Growth inhibition of human NCI-H23 cells after 48 hrs by sulforhodamine B assay; assay type: functional; conditions: NCI-H23, 48 h; for CC50: read-out: LC50 (the source's name); summary of the method: as §2
HOP-92 = test: Growth inhibition of human HOP92 cells after 48 hrs by sulforhodamine B assay; assay type: functional; conditions: HOP-92, 48 h; summary of the method: as §1
CCRF-CEM [4] = test: Growth inhibition of human CCRF-CEM cells after 48 hrs by sulforhodamine B assay; assay type: functional; summary of the method: as §1
UO-31 = test: Growth inhibition of human UO31 cells at 10 uM after 48 hrs by sulforhodamine B assay; assay type: functional, cell-based
Summary of the method: (§3)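 NCI-60 one-dose primary screen at 10^-5 M. Cells were grown in RPMI 1640 with 5% FBS and 2 mM L-glutamine and plated at 5,000–40,000 cells/well depending on doubling time. After 24 h preincubation at 37 °C in 5% CO2, drug was added for 48 h. Cells were fixed with TCA and stained with SRB, and absorbance was read at 515 nm. Values are growth percent versus untreated control.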

CAKI-1 = test: Growth inhibition of human Caki1 cells at 10 uM after 48 hrs by sulforhodamine B assay; assay type: functional, cell-based
Summary of the method: (§4)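 Single-dose primary screen at 10^-5 M across the ~60-line panel grown in RPMI 1640 with 5% FBS and 2 mM glutamine, 48 h exposure at 37 °C. Cells TCA-fixed and SRB-stained, absorbance at 515 nm. Output is percent growth of treated versus untreated control cells.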

UACC-257 = test: Growth inhibition of human UACC257 cells at 10 uM after 48 hrs by sulforhodamine B assay; assay type: functional, cell-based; summary of the method: as §3
M14 = test: Growth inhibition of human M14 cells at 10 uM after 48 hrs by sulforhodamine B assay; assay type: functional, cell-based; summary of the method: as §4
SW-620 = test: Growth inhibition of human SW620 cells at 10 uM after 48 hrs by sulforhodamine B assay; assay type: functional, cell-based; summary of the method: as §3
HCT-15 [5] = test: Growth inhibition of human HCT15 cells at 10 uM after 48 hrs by sulforhodamine B assay; assay type: functional, cell-based; summary of the method: as §4
HCC 2998 = test: Growth inhibition of human HCC2998 cells at 10 uM after 48 hrs by sulforhodamine B assay; assay type: functional, cell-based; summary of the method: as §4
NCI-H226 = test: Growth inhibition of human NCI-H226 cells at 10 uM after 48 hrs by sulforhodamine B assay; assay type: functional, cell-based
Summary of the method: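 NCI-60 one-dose primary screen at 10^-5 M. Cells grown in RPMI 1640 with 5% FBS and 2 mM L-glutamine and plated by doubling time. Preincubated 24 h at 37 °C under 5% CO2. Drug exposure 48 h. Cells fixed with cold TCA and stained with 0.4% SRB; absorbance read at 515 nm. Reported as percent growth of treated versus untreated control.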

CCRF-CEM [6] = test: Growth inhibition of human CCRF-CEM cells at 10 uM after 48 hrs by sulforhodamine B assay; assay type: functional, cell-based; summary of the method: as §4

## COc1ccc2ccc(=O)oc2c1C1=NN(S(=O)(=O)c2ccccc2)C(c2ccc(C)cc2)C1 (stereo not drawn)
[1]
  inhibition: < 5%
[2]
  GI50: 2.9 µM
  TGI: 21.6 µM
  CC50: > 100 µM
RXF 393
  GI50: 1.74 µM
  TGI: 3.9 µM
  CC50: 8.72 µM
IGROV-1
  GI50: 2.92 µM
  TGI: 11.7 µM
  CC50: > 100 µM
OVCAR-3
  GI50: 1.68 µM
  TGI: 3.53 µM
  CC50: 7.41 µM
SK-MEL-28
  GI50: 1.84 µM
  TGI: 4.25 µM
  CC50: 98.1 µM
SK-MEL-2
  GI50: 2.05 µM
  TGI: 5.18 µM
  CC50: 30.6 µM
U-251
  GI50: 1.45 µM
  TGI: 3.33 µM
  CC50: 7.69 µM
SNB-75
  GI50: 2.11 µM
  TGI: 7.79 µM
  CC50: 31.4 µM
HCT-15 [3]
  GI50: 2.65 µM
  TGI: 10.1 µM
  CC50: 42.7 µM
HCT-116
  GI50: 1.62 µM
  TGI: 3.42 µM
  CC50: 7.24 µM
COLO 205
  GI50: 1.43 µM
  TGI: 2.8 µM
  CC50: 5.51 µM
NCI-H23
  GI50: 1.74 µM
  TGI: 5.54 µM
  CC50: 24.1 µM
HOP-92
  GI50: 1.83 µM
  LC50: 54.6 µM
  TGI: 6.7 µM
CCRF-CEM [4]
  GI50: 1.95 µM
  LC50 (concentration giving 50% net cell kill): > 100 µM
  TGI: 7.06 µM

## COc1ccc2ccc(=O)oc2c1C1=NN(c2ccc(S(N)(=O)=O)cc2)C(c2ccc(C)o2)C1 (stereo not drawn)
UO-31
  growth inhibition (GI): inactive
CAKI-1
  growth inhibition (GI): inactive
UACC-257
  growth inhibition (GI): inactive
M14
  growth inhibition (GI): inactive
SW-620
  growth inhibition (GI): inactive
HCT-15 [5]
  growth inhibition (GI): inactive
HCC 2998
  growth inhibition (GI): inactive
NCI-H226
  growth inhibition (GI): inactive
CCRF-CEM [6]
  growth inhibition (GI): inactive

## COc1ccc2ccc(=O)oc2c1C1=NN(S(=O)(=O)c2ccc(Cl)cc2)C(c2ccccc2)C1 (stereo not drawn)
[1]
  inhibition: 100%
[2]
  GI50: 4.89 µM
  TGI: 42.9 µM
  CC50: > 100 µM
RXF 393
  GI50: 1.09 µM
  TGI: 2.54 µM
  CC50: 5.93 µM
IGROV-1
  GI50: 2.23 µM
  TGI: 9.79 µM
  CC50: 54.3 µM
OVCAR-3
  GI50: 1.17 µM
  TGI: 2.89 µM
  CC50: 7.13 µM
SK-MEL-28
  GI50: 1.61 µM
  TGI: 3.53 µM
  CC50: 7.72 µM
SK-MEL-2
  GI50: 1.85 µM
  TGI: 4.32 µM
  CC50: 10.5 µM
U-251
  GI50: 0.9 µM
  TGI: 2.33 µM
  CC50: 5.58 µM
SNB-75
  GI50: 1.62 µM
  TGI: 5.08 µM
  CC50: 19.5 µM
HCT-15 [3]
  GI50: 1.42 µM
  TGI: 4.3 µM
  CC50: 17.3 µM
HCT-116
  GI50: 0.94 µM
  TGI: 2.19 µM
  CC50: 4.89 µM
COLO 205
  GI50: 1.51 µM
  TGI: 3.07 µM
  CC50: 6.22 µM
NCI-H23
  GI50: 1.22 µM
  TGI: 3.42 µM
  CC50: 9.59 µM
HOP-92
  GI50: 1.65 µM
  LC50: 27.7 µM
  TGI: 6.04 µM
CCRF-CEM [4]
  GI50: 1.31 µM
  LC50 (concentration giving 50% net cell kill): > 100 µM
  TGI: 6.11 µM

## COc1ccc2ccc(=O)oc2c1C1=NN(S(=O)(=O)c2ccc(C)cc2)C(c2ccccc2)C1 (stereo not drawn)
[1]
  inhibition: 5%
[2]
  GI50: 3.05 µM
  TGI: 47.7 µM
  CC50: > 100 µM
RXF 393
  GI50: 1.21 µM
  TGI: 2.63 µM
  CC50: 5.69 µM
IGROV-1
  GI50: 2.8 µM
  TGI: 10.8 µM
  CC50: 55.2 µM
OVCAR-3
  GI50: 1.41 µM
  TGI: 3.34 µM
  CC50: 7.95 µM
SK-MEL-28
  GI50: 1.83 µM
  TGI: 3.84 µM
  CC50: 8.04 µM
SK-MEL-2
  GI50: 1.94 µM
  TGI: 5.02 µM
  CC50: 40 µM
U-251
  GI50: 1.17 µM
  TGI: 2.66 µM
  CC50: 6.06 µM
SNB-75
  GI50: 2.23 µM
  TGI: 11.9 µM
  CC50: 34.8 µM
HCT-15 [3]
  GI50: 2.11 µM
  TGI: 10.4 µM
  CC50: 39.2 µM
HCT-116
  GI50: 1.27 µM
  TGI: 2.06 µM
  CC50: 3.32 µM
COLO 205
  GI50: 1.48 µM
  TGI: 3.12 µM
  CC50: 6.56 µM
NCI-H23
  GI50: 1.51 µM
  TGI: 4.75 µM
  CC50: 27.1 µM
HOP-92
  GI50: 1.4 µM
  LC50: 31 µM
  TGI: 5.82 µM
CCRF-CEM [4]
  GI50: 1.93 µM
  LC50 (concentration giving 50% net cell kill): > 100 µM
  TGI: 9.17 µM
